# Data reported in ChEMBL document CHEMBL1148054, “Chemical and bioactive constituents from Zanthoxylum simulans” (J Nat Prod, 1994).
# Tests used:
# HL-60 [1] = test: Induction of terminal cell differentiation in human HL60 cells assessed as naphthol AS-D chloroacetate esterase activity at 15.4 uM after 4 days; assay type: functional
# Summary of the method: (§1)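 HL-60 cells were grown in RPMI 1640 with 5% heat-inactivated calf serum at 37°, 5% CO2. They were diluted to 1.2×10^5 cells/ml, preincubated 18 h, then exposed 4 days to DMSO-dissolved samples (final DMSO 0.1%, matched vehicle controls). Specific esterase (naphthol AS-D chloroacetate) was scored cytochemically with a commercial kit as the percentage of differentiated cells.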
# HL-60 [2] = test: Induction of terminal cell differentiation in human HL60 cells assessed as inhibition of [3H]thymidine incorporation at 7.7 uM after 4 days; assay type: functional; set-up: scale not given: the % may be the effect or the level left
# Summary of the method: (§2)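 HL-60 cells were kept in RPMI 1640 with 5% heat-inactivated calf serum and penicillin/streptomycin at 37° under 5% CO2. Log-phase cells were diluted to 1.2×10^5 cells/ml and preincubated 18 h. Samples were added in DMSO (final 0.1%; vehicle controls matched) for 4 days. Aliquots then got 0.5 μCi/ml [3H]thymidine for 16 h more, were harvested and scintillation-counted. % incorporation per 10^6 cells = sample DPM / DMSO-control DPM.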
# HL-60 [3] = test: Induction of terminal cell differentiation in human HL60 cells assessed as inhibition of [3H]thymidine incorporation at 30.7 uM after 4 days; assay type: functional; set-up: scale not given: the % may be the effect or the level left; summary of the method: as §2
# ZR-75-1 = test: Cytotoxicity against human ZR-75-1 cells; assay type: functional; details: ZR-75-1, read-out: ED50
# Summary of the method: (§3)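 Cultured human cancer lines and murine P-388 cells. Complete dose-response data from at least five concentrations of test substance, each tested in duplicate.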
# HL-60 [4] = test: Induction of terminal cell differentiation in human HL60 cells assessed as cell viability at 61.5 uM by trypan blue exclusion method; assay type: functional; details: read-out: Activity
# Summary of the method: (§4)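 HL-60 cells preincubated 18 h at 1.2×10^5 cells/ml, then exposed 4 days to samples in DMSO (final 0.1%). Viability by trypan blue exclusion: viable/(viable+dead)×100. Cell counts also taken after 4 days.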
# HL-60 [5] = test: Induction of terminal cell differentiation in human HL60 cells assessed as cell viability at 3.8 uM by trypan blue exclusion method; assay type: functional; details: read-out: Activity; summary of the method: as §4
# HL-60 [6] = test: Induction of terminal cell differentiation in human HL60 cells assessed as naphthol AS-D chloroacetate esterase activity at 7.7 uM after 4 days; assay type: functional; summary of the method: as §1
# HL-60 [7] = test: Induction of cell differentiation in human HL60 cells assessed as alpha naphthyl esterase activity at 7.7 uM after 4 days; assay type: functional
# Summary of the method: (§5)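 HL-60 cells in RPMI 1640 with 5% heat-inactivated calf serum at 37° under 5% CO2. Log-phase cells diluted to 1.2×10^5 cells/ml and preincubated 18 h, then samples added in DMSO (final 0.1%, DMSO controls). Cells scored after 4 days.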
# HL-60 [8] = test: Induction of terminal cell differentiation in human HL60 cells assessed as naphthol AS-D chloroacetate esterase activity at 61.5 uM after 4 days; assay type: functional; summary of the method: as §1
# HL-60 [9] = test: Induction of terminal cell differentiation in human HL60 cells at 3.8 uM after 4 days by NBT reduction assay; assay type: functional
# Summary of the method: (§6)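 Log-phase HL-60 cells (RPMI 1640, 5% heat-inactivated calf serum, 37°, 5% CO2) were diluted to 1.2×10^5 cells/ml, preincubated 18 h, then treated 4 days with samples in DMSO (final 0.1%; DMSO controls). 10^6 cells were mixed 1:1 with fresh PBS holding 2 mg/ml NBT and 5 μg/ml TPA, 1 h at 37°. Formazan-positive cells were counted microscopically as % NBT-positive.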
# HL-60 [10] = test: Induction of cell differentiation in human HL60 cells assessed as alpha naphthyl esterase activity at 3.8 uM after 4 days; assay type: functional; summary of the method: as §5
# HT-1080 = test: Cytotoxicity against human HT1080 cells; assay type: functional; details: read-out: ED50 (the source's name); summary of the method: as §3
# HL-60 [11] = test: Induction of terminal cell differentiation in human HL60 cells assessed as naphthol AS-D chloroacetate esterase activity at 3.8 uM after 4 days; assay type: functional; summary of the method: as §1
# HL-60 [12] = test: Induction of terminal cell differentiation in human HL60 cells at 61.5 uM after 4 days by NBT reduction assay; assay type: functional; summary of the method: as §6
# [13] = Cytotoxicity against human multidrug-resistant KBV1 cells in presence of vinblastine; assay type: functional; details: KB-V1, read-out: ED50 (the source's name); summary of the method: as §3
# HL-60 [14] = test: Induction of terminal cell differentiation in human HL60 cells assessed as cell viability at 7.7 uM by trypan blue exclusion method; assay type: functional; details: read-out: Activity; summary of the method: as §4
# [15] = Cytotoxicity against human BC1 cells; assay type: functional; details: read-out: ED50 (the source's name); summary of the method: as §3
# HL-60 [16] = test: Induction of terminal cell differentiation in human HL60 cells at 15.4 uM after 4 days by NBT reduction assay; assay type: functional; summary of the method: as §6
# [17] = Antiplatelet activity against rabbit platelet assessed as inhibition of arachidonic acid-induced platelet aggregation at 100 ug/ml; assay type: functional; details: Oryctolagus cuniculus
# HL-60 [18] = test: Induction of terminal cell differentiation in human HL60 cells assessed as naphthol AS-D chloroacetate esterase activity at 30.7 uM after 4 days; assay type: functional; summary of the method: as §1
# [19] = Cytotoxicity against human U373 cells; assay type: functional, U-373MG ATCC; details: U373 MG, read-out: ED50; summary of the method: as §3
# HL-60 [20] = test: Induction of terminal cell differentiation in human HL60 cells assessed as inhibition of [3H]thymidine incorporation at 61.5 uM after 4 days; assay type: functional; set-up: scale not given: the % may be the effect or the level left; summary of the method: as §2
# HL-60 [21] = test: Induction of terminal cell differentiation in human HL60 cells at 7.7 uM after 4 days by NBT reduction assay; assay type: functional; summary of the method: as §6
# KB = test: Cytotoxicity against human KB cells; assay type: functional; details: read-out: ED50 (the source's name); summary of the method: as §3
# LNCaP = test: Cytotoxicity against human LNCAP cells; assay type: functional; details: read-out: ED50; summary of the method: as §3
# P388 = test: Cytotoxicity against mouse P388 cells; assay type: functional; details: read-out: ED50 (the source's name); summary of the method: as §3
# A-431 = test: Cytotoxicity against human A431 cells; assay type: functional; details: read-out: ED50 (the source's name); summary of the method: as §3
# SK-MEL = test: Cytotoxicity against human SK-MEL cells; assay type: functional; details: read-out: ED50 (the source's name); summary of the method: as §3
# HL-60 [22] = test: Induction of terminal cell differentiation in human HL60 cells assessed as cell viability at 30.7 uM by trypan blue exclusion method; assay type: functional; details: read-out: Activity; summary of the method: as §4
# HL-60 [23] = test: Induction of cell differentiation in human HL60 cells assessed as alpha naphthyl esterase activity at 15.4 uM after 4 days; assay type: functional; summary of the method: as §5
# Col2 = test: Cytotoxicity against human Col2 cells; assay type: functional; details: read-out: ED50 (the source's name); summary of the method: as §3
# HL-60 [24] = test: Induction of cell differentiation in human HL60 cells assessed as alpha naphthyl esterase activity at 30.7 uM after 4 days; assay type: functional; summary of the method: as §5
# [25] = Antiplatelet activity against rabbit platelet assessed as inhibition of collagen-induced platelet aggregation at 100 ug/ml; assay type: functional; details: Oryctolagus cuniculus
# HL-60 [26] = test: Induction of cell differentiation in human HL60 cells assessed as alpha naphthyl esterase activity at 61.5 uM after 4 days; assay type: functional; summary of the method: as §5
# HL-60 [27] = test: Induction of terminal cell differentiation in human HL60 cells at 30.7 uM after 4 days by NBT reduction assay; assay type: functional; summary of the method: as §6
# [28] = Antiplatelet activity against rabbit platelet assessed as inhibition of platelet activating factor-induced platelet aggregation at 100 ug/ml; assay type: functional; details: Oryctolagus cuniculus
# HL-60 [29] = test: Induction of terminal cell differentiation in human HL60 cells assessed as inhibition of [3H]thymidine incorporation at 15.4 uM after 4 days; assay type: functional; set-up: scale not given: the % may be the effect or the level left; summary of the method: as §2
# HL-60 [30] = test: Induction of terminal cell differentiation in human HL60 cells assessed as cell viability at 15.4 uM by trypan blue exclusion method; assay type: functional; details: read-out: Activity; summary of the method: as §4
# HL-60 [31] = test: Induction of terminal cell differentiation in human HL60 cells assessed as inhibition of [3H]thymidine incorporation at 3.8 uM after 4 days; assay type: functional; set-up: scale not given: the % may be the effect or the level left; summary of the method: as §2
# Lu1 = test: Cytotoxicity against human Lu1 cells; assay type: functional; details: read-out: ED50 (the source's name); summary of the method: as §3
# [32] = Cytotoxicity against human multidrug-resistant KBV1 cells in absence of vinblastine; assay type: functional; details: KB-V1, read-out: ED50 (the source's name); summary of the method: as §3
structure (smiles),measurement,setting,value
CC(C)C(=O)CCC1(C)C=Cc2c(c3ccccc3n(C)c2=O)O1 (stereo unspecified),Activity,HL-60 [1],8%
same,Activity,HL-60 [2],0%
same,Activity,HL-60 [3],0%
same,EC50,ZR-75-1,11.1 µM
same,viability at 61.5 µM,HL-60 [4],85%
same,viability at 3.8 µM,HL-60 [5],97%
same,Activity,HL-60 [6],6.5%
same,Activity,HL-60 [7],5%
same,Activity,HL-60 [8],5%
same,Activity,HL-60 [9],5.5%
same,Activity,HL-60 [10],5%
same,EC50,HT-1080,> 60 µM
same,Activity,HL-60 [11],5.5%
same,Activity,HL-60 [12],53.1%
same,EC50,[13],4 µM
same,viability at 7.7 µM,HL-60 [14],98%
same,EC50,[15],> 60 µM
same,Activity,HL-60 [16],8%
same,inhibition at 100 µg/mL,[17],100%
same,Activity,HL-60 [18],9.4%
same,EC50,[19],> 60 µM
same,Activity,HL-60 [20],31.6%
same,Activity,HL-60 [21],4.5%
same,EC50,KB,46.4 µM
same,EC50,LNCaP,> 60 µM
same,EC50,P388,9.8 µM
same,EC50,A-431,> 60 µM
same,EC50,SK-MEL,36.6 µM
same,viability at 30.7 µM,HL-60 [22],96%
same,Activity,HL-60 [23],5.5%
same,EC50,Col2,> 60 µM
same,Activity,HL-60 [24],12.22%
same,inhibition at 100 µg/mL,[25],83.9%
same,Activity,HL-60 [26],48.9%
same,Activity,HL-60 [27],9.9%
same,inhibition at 100 µg/mL,[28],100%
same,Activity,HL-60 [29],0%
same,viability at 15.4 µM,HL-60 [30],98%
same,Activity,HL-60 [31],0%
same,EC50,Lu1,> 60 µM
same,EC50,[32],24.3 µM
